Assay results reported in ChEMBL document CHEMBL1139530, “Synthesis and antibacterial properties of novel hydrolyzable cationic amphiphiles. Incorporation of multiple head groups leads to impressive antibacterial activity” (2005).

What was measured:
Format in all cases: functional
Shigella sonnei = assay: Minimum bactericidal concentration against Shigella sonnei
Method in brief: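 A single S. sonnei colony was grown in LB for 12 h at 37 °C with shaking to 10⁷-10⁸ cells/mL, then exposed in tubes to amphiphile from a sterile-water stock, or water as the control, for 5 h at 37 °C with shaking. Diluted samples were spread on LB agar and incubated 24 h at 37 °C. MBC is the lowest concentration leaving no colonies; the value is the mean of three experiments.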

Escherichia coli = assay: Minimum bactericidal concentration against Escherichia coli
Method in brief: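 E. coli from a freeze-dried ampule was streaked on LB agar (37 °C, 24 h), and a single colony was grown in LB for 10 h at 37 °C with shaking to 10⁸-10⁹ cells/mL. Amphiphile from a sterile-water stock, or water as the control, was incubated 5 h at 37 °C with shaking. Dilutions were spread on LB agar for 24 h at 37 °C. MBC is the lowest concentration with no colonies, averaged over three experiments.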

Enterococcus faecalis = assay: Minimum bactericidal concentration against Enterococcus faecalis
Method in brief: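 Spread-plate MBC in LB broth (pH ≈7). E. faecalis came from a blood agar colony and was grown 12 h at 37 °C with shaking to 10⁷-10⁸ cells/mL. Amphiphile was added from a sterile-water stock, with water as the control, then incubated 5 h at 37 °C with shaking. Dilutions were plated on LB agar for 24 h at 37 °C. MBC is the lowest concentration giving no colonies; the value is the mean of three experiments.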

Staphylococcus aureus = assay: Minimum bactericidal concentration against Staphylococcus aureus
Method in brief: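 S. aureus came from a blood agar colony and was grown in LB for 10 h at 37 °C with shaking to 10⁹-10¹⁰ cells/mL. Cells were exposed 5 h at 37 °C with shaking to amphiphile from a sterile-water stock, with water as the control. Dilutions were plated on LB agar for 24 h at 37 °C. MBC is the lowest concentration giving no colonies, averaged over three separate experiments.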

With CCCCCCCCCCCCCCCC[n+]1ccccc1 [CETYLPYRIDINIUM BROMIDE] the MBC (Shigella sonnei) was 12.4 µM, the MBC (Escherichia coli) was 10.4 µM and the MBC (Enterococcus faecalis) was 16.3 µM. The MBC (Staphylococcus aureus) was 15.6 µM.
CCCCCCCCCCCCCCCCOC(=O)C[N+](C)(C)C gave an MBC (Shigella sonnei) of 33.8 µM, an MBC (Escherichia coli) of 20.6 µM and an MBC (Enterococcus faecalis) of 22.5 µM. For the same molecule, the MBC (Staphylococcus aureus) was 24.5 µM.
CCCCCCCCCCCCCCC(COC(=O)C[n+]1ccccc1)COC(=O)C[n+]1ccccc1 gave an MBC (Shigella sonnei) of 8.9 µM, an MBC (Escherichia coli) of 8.2 µM and an MBC (Enterococcus faecalis) of 10.4 µM. The MBC (Staphylococcus aureus) was 13.9 µM.
For CCCCCCCCCCCCCCC(COC(=O)C[N+](C)(C)C)COC(=O)C[N+](C)(C)C, the MBC (Shigella sonnei) was 14.9 µM, the MBC (Escherichia coli) was 9.7 µM and the MBC (Enterococcus faecalis) was 12 µM. It also gave an MBC (Staphylococcus aureus) of 15.1 µM.
Molecule CCCCCCCCCCCCCCC(COC(=O)C[N+](C)(C)C)(COC(=O)C[N+](C)(C)C)COC(=O)C[N+](C)(C)C has an MBC (Shigella sonnei) of 9.6 µM, an MBC (Escherichia coli) of 7.3 µM and an MBC (Enterococcus faecalis) of 9 µM. For the same molecule, the MBC (Staphylococcus aureus) was 11.3 µM.
Hexadecyl-trimethyl-ammonium bromide showed an MBC (Shigella sonnei) of 18.3 µM, an MBC (Escherichia coli) of 16.9 µM and an MBC (Enterococcus faecalis) of 18.5 µM. It also gave an MBC (Staphylococcus aureus) of 18.9 µM.
CCCCCCCCCCCCCCC(COC(=O)C[n+]1ccccc1)(COC(=O)C[n+]1ccccc1)COC(=O)C[n+]1ccccc1 showed an MBC (Shigella sonnei) of 3.5 µM, an MBC (Escherichia coli) of 6.5 µM and an MBC (Enterococcus faecalis) of 4.9 µM. It also gave an MBC (Staphylococcus aureus) of 5.2 µM.
